DAGLB inhibitor: DAGLB lipase inhibitors, primary screen, biochemical, fluorescence, HTS | HEK293T DAGLB membrane lysate, EnzChek fluorogenic substrate | inhibition, % at 5.17 µM | actives 0.059% (n = 340,000) | AID 504411, 2011; in the data active means inhibition above about 34%
NRP1-CendR mod: modulators of CendR peptide binding to NRP-1, primary screen, biochemical, fluorescence polarization, uHTS; FAM-RPARPAR peptide binding to NRP-1; actives 0.85% (n = 360,000); Neuropilin-1 (Homo sapiens), O14786; AID 602438, 2012; inhibition, % at 25 µM;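 active means inhibition or corrected inhibition above about 18%, plus a signal ratio from 0.5 to 1.5, limit read from the data, passing the limit was not always enough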
MIN6 prolif: inducers of MIN6 beta-cell proliferation, primary screen, ATP luminescence, uHTS; proliferation, % at 10 µM; MIN6 cells proliferation, ATPlite luminescence, 48 h; cells starved in 0.2% serum; 100% = growth in 10% serum; actives 0.29% (n = 330,000);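 active means compounds whose signal lies at least 3.5 SD above the mean of all wells on their plate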
MT1-MMP act inh: blockers of MT1-MMP proenzyme processing, primary screen, HT1080 RFP-PRO-GFP cells, GFP/RFP fluorescence. Matrix metalloproteinase-14 (Homo sapiens), P50281. GFP/RFP ratio fluorescence, overnight; percent of plate control window, DMSO zero. GFP/RFP ratio change, % at 20 µM. actives 0.061% (n = 360,000). AID 651647, 2012;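 active means GFP/RFP ratio change of at least 30% with cell ATP level not reduced by more than half and red fluorescence within 50% of control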
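Material – HT1080 RFP-PRO-GFP cells · Control set – DMSO wells and RFP-L50D-GFP cells · Incubation – overnight cell settling, then overnight compound exposure, 37 °C, 5% CO2 · Compound dosing – single-point 20 µM compound, 1% DMSO · Read-out – GFP/RFP fluorescence ratio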
SENP1 inh: human SENP1 catalytic domain inhibitors, primary screen, biochemical, FRET, uHTS; actives 0.21% (n = 360,000); recombinant SENP1 catalytic domain, CyPet-SUMO1-YPet FRET cleavage; AID 624204, 2012; inhibition, % at 10 µM; Sentrin-specific protease 1 (Homo sapiens), Q9P0U3;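 active means inhibition at least 30% at 10 µM, raw YFP signal under a set limit, fluorescence ratio 0.5 to 1.5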
Target sequence (Q9P0U3 419-644 limits assumed): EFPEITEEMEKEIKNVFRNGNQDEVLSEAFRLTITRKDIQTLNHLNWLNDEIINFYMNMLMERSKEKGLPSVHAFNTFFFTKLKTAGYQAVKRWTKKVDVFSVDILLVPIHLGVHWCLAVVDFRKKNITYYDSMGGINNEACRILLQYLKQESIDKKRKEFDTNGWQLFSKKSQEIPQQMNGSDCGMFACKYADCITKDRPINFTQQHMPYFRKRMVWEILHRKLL
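Material: hSENP1 catalytic domain, recombinant; medium: Tris pH 8 with BME, BSA, NP40 and catalase; compound: single concentration of 10 µM compound, 0.5% DMSO final; technique: FRET read of cyan and yellow fluorescence; timing: 50 min enzyme reaction, room temperature, light-protected; reagent: SFCypet-SUMO1-SFYpet substrate at 25 nM; control set: no-enzyme low, enzyme-DMSO high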
Myeloid diff MLP: induction of myeloid progenitor differentiation, primary screen, cell-based, flow cytometry, MLPCN library | ER-HoxA9 myeloid progenitors, lysozyme-GFP differentiation | calls only at 10 µM | actives 1% (n = 360,000);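 active means normalized GFP-positive differentiation at or above the plate's own cutoff, the solvent-only control mean plus 3 SD; inconclusive means no clear call, values can overlap the other calls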;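 further: cells exposed to compound for four days before flow analysis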
Large screens that a line does not name were inactive; ! = a repeat was not active. In the library only some 2.4% were active in any assay of this set; here they are far more common.

CCOC(=O)c1cccc([P+](=O)O)c1	none
C/C=C(\C)C(=O)N[C@@H](c1ccccc1)[C@@H](O)C(=O)O[C@H]1C[C@@]2(O)[C@@H](OC(=O)c3ccccc3)C3[C@](C)(C(=O)[C@H](OC(C)=O)C(=C1C)C2(C)C)[C@@H](O)C[C@H]1OC[C@@]31OC(C)=O (stereo partly specified)	Myeloid diff MLP active (no result: DAGLB inhibitor)
CC(C)c1ccc(-n2c(O)c(C=NCCN3CCNCC3)c(=O)[nH]c2=S)cc1	Myeloid diff MLP active
CCn1nc(-c2cccs2)nc2c(=O)n(C)c(=O)nc1-2	NRP1-CendR mod 30, SENP1 inh 44, Myeloid diff MLP inconclusive (no result: MIN6 prolif)
COc1ccccc1-c1cc(NC(C)=O)c2ncc(-c3ccccc3)n2c1	none (no result: DAGLB inhibitor, MIN6 prolif)
Cc1nc2c(-c3ccccc3)c(C)nn2c(C)c1CCC(=O)N1CCC2(CC1)OCCO2	none
C[n+]1ccc(-c2ccccc2)c2ccccc21	Myeloid diff MLP active
COc1cc(/C=C/[N+](=O)[O-])ccc1O	Myeloid diff MLP active
CCOC(=O)c1ccc2[nH]c(-c3ccc(S(=O)(=O)F)cc3)cc(=O)c2c1	Myeloid diff MLP active
CN(C)c1ccc([N+](=O)[O-])c([N+](=O)[O-])c1	NRP1-CendR mod 29 (no result: MIN6 prolif)
CCn1nc(/C=C/c2ccccc2)nc2c(=O)n(C)c(=O)nc1-2	NRP1-CendR mod 27, Myeloid diff MLP inconclusive (no result: DAGLB inhibitor)
CCn1c(P(C)(=O)O)nc2cc(NC(=O)c3ccccc3F)ccc21	none
O=c1[nH]c(=S)n(C2CC2)c(O)c1C=NCC1CCCO1 (stereo unspecified)	none
CN(C)c1ccc([P+](=O)c2ccc(N(C)C)cc2)cc1	none
CCC1([N+](=O)[O-])COP(=O)(NCc2cccnc2)OC1 (stereo unspecified)	Myeloid diff MLP inconclusive (no result: MIN6 prolif)
CC1C(=O)OC2CCN3CC4OC4(COC(=O)C(C)(O)C1(C)O)C23 (stereo unspecified)	NRP1-CendR mod 26 (no result: MIN6 prolif)
N#CC(C#N)=Cc1ccc(N2CCOCC2)cc1	none
O=P(O)(O)CN1CCNCCN(CP(=O)(O)O)CCNCC1	NRP1-CendR mod 30 (no result: MIN6 prolif, Myeloid diff MLP)
CCOc1cc(C=O)ccc1O	none
CCCOP(=O)(OCCC)C(NC(=O)c1cc(OC)c(OC)c(OC)c1)c1ccccc1 (stereo unspecified)	none
CC(=O)Nc1ccc(C(c2c(O)c3ccccc3oc2=O)c2c(C)n(C)n(-c3ccccc3)c2=O)cc1 (stereo unspecified)	none
CCC(COC(=O)c1cc(OC)c(OC)c(OC)c1)(c1ccccc1)N(C)C (stereo unspecified)	NRP1-CendR mod 23!
N#C/C(=C\c1ccc(O)cc1)C(=O)O (tested in a mixture with another compound)	Myeloid diff MLP active (no result: MIN6 prolif)
Cc1nc2c(c(C)nn2-c2ccccc2)c(C)c1CCC(=O)N1CCC2(CC1)OCCO2	NRP1-CendR mod 51
CN(C)c1ccc(/C=C/c2cc[n+](C)c3ccccc23)cc1	Myeloid diff MLP inconclusive (no result: MIN6 prolif)
c1ccc2c(CN3CCCCCCC3)c[nH]c2c1	Myeloid diff MLP active
O=C1CCC[C@@H]2C[C@@]3(C[C@@H]4CCN1[C@H]24)Nc1cc(Cl)ccc1NC3=NCc1ccccc1	none (no result: MIN6 prolif)
CCOC(=O)[C@]1(C#N)[C@@H]2C=CC(C(N)=O)=CN2[C@@H](C(N)=O)[C@@H]1c1ccc(F)cc1	none (no result: MT1-MMP act inh)
CCOC(=O)[C@@]1(C#N)[C@@H]2C=CC(C(N)=O)=CN2[C@@H](C(N)=O)[C@@H]1c1cccc(Cl)c1	Myeloid diff MLP active
Cc1nccn1Cc1ccc(Cl)nc1	none
COc1ccc(CN2C(=O)C(CC(=O)NCc3ccco3)CC(C(=O)N(C)C)=C2C)cc1 (stereo unspecified)	none (no result: MIN6 prolif)
CCOC(=O)c1nsnc1NCCCl	NRP1-CendR mod 22
